# Measurements of several laboratories.
# Compare with care: the assays were run in different laboratories.
# Read-out: cell growth or viability
Compound,cell line,assay,conditions,measurement,value
CC=C1[C@H]2C=C(C)C[C@]1(N)c1cc(CC)c(=O)[nH]c1C2,IMR-90,MTT,"100 µM, 24 h",cell death,2.2%
COc1ccc(C[C@H](NC(=O)[C@H](C)NC(=O)CN2CCOCC2)C(=O)N[C@@H](Cc2ccccc2)C(=O)C(=O)Nc2ccccc2)cc1,Caco-2,ATP luminescence,48 h,CC50,16.2 µM
CC=C1[C@H]2C=C(C)C[C@]1(N(C)C)c1ccc(OC)nc1C2,IMR-90,MTT,"100 µM, 24 h",cell death,5.5%
Nc1nc(F)nc2c1ncn2[C@@H]1O[C@H](CO)[C@@H](O)[C@@H]1O,LLC-MK2,,5 days,CC50,54.1 µM
CC(C)C[C@@H](C=O)NC(=O)[C@H](CC(C)C)NC(=O)[C@H](CC(C)C)NC(=O)OCc1ccccc1,Caco-2,neutral red,48 h,CC50,< 0.15 µM
Nc1nc(F)nc2c1ncn2[C@@H]1O[C@H](COP(=O)(O)O)[C@@H](O)[C@@H]1O,LLC-MK2,,5 days,CC50,60.6 µM
O=c1c(O[C@@H]2O[C@H](CO)[C@@H](O)[C@H](O)[C@H]2O)c(-c2ccc(O)cc2)oc2cc(O)cc(O)c12,RD,WST-1,,IC50,48.8 µM
CC(C)(C)NC(=O)N[C@H](C(=O)N1C[C@H]2[C@@H]([C@H]1C(=O)NC(CC1CCC1)C(=O)C(N)=O)C2(C)C)C(C)(C)C (some centres unmarked),Caco-2,neutral red,48 h,CC50,> 100 µM
